# Key:
# Settings in all cases: stereoisomer not certain
# OR13H1 (Homo sapiens) = target: T1, OR13H1 (Homo sapiens) (UniProt Q8NG92)
# T1 sequence (whole entry): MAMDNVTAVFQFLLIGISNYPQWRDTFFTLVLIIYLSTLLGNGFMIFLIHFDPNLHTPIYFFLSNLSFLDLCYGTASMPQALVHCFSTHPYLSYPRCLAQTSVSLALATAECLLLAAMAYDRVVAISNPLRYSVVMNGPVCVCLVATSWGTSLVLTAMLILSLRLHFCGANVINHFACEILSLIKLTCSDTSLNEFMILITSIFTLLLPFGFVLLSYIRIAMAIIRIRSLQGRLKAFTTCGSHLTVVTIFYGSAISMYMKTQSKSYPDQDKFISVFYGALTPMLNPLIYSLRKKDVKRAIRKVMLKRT
# Procedure, shortened: (§1)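 Each receptor–molecule pair is labelled responsive or non-responsive (inactive) according to whether the original authors judged the measured signal statistically different from baseline. The data were taken from the main text and supplementary material of published papers and checked for typos and inconsistencies. Assay methods differed by source, with transient luciferase assays in mammalian cell lines being common.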
# OR13J1 (Homo sapiens) = target: T2, OR13J1 (Homo sapiens) (UniProt Q8NGT2)
# T2 sequence (whole entry): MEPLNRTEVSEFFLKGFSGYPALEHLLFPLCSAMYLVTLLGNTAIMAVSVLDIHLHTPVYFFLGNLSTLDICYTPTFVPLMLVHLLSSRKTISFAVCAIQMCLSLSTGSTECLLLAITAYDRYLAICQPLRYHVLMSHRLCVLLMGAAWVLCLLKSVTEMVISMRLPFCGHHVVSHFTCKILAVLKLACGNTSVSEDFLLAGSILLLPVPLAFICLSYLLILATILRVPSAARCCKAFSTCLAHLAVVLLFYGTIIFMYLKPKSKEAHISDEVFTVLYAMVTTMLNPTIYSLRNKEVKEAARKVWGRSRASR
# Procedure, shortened: as §1
# OR14A16 (Homo sapiens) = target: T3, OR14A16 (Homo sapiens) (UniProt Q8NHC5)
# T3 sequence (whole entry): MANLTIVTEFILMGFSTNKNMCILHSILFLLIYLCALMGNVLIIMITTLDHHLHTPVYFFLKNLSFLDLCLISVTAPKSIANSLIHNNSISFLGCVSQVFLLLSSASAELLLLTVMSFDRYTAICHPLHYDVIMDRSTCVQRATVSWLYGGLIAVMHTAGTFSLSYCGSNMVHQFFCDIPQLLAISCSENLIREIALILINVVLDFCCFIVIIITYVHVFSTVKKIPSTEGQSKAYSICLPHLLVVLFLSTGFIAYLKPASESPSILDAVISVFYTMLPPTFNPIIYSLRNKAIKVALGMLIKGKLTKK
# Procedure, shortened: as §1
# OR14A2 (Homo sapiens) = target: T4, OR14A2 (Homo sapiens) (UniProt Q96R54)
# T4 sequence (whole entry): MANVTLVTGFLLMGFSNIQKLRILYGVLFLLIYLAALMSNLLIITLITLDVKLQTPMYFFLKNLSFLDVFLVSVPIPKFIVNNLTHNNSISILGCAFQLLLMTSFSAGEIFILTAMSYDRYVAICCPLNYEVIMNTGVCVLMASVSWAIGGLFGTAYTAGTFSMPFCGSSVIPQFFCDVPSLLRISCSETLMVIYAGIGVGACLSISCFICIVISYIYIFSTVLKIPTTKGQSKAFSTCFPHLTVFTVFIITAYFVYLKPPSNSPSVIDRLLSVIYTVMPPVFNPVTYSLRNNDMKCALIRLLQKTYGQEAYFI
# Procedure, shortened: as §1
# OR14C36 (Homo sapiens) = target: T5, OR14C36 (Homo sapiens) (UniProt Q8NHC7)
# T5 sequence (whole entry): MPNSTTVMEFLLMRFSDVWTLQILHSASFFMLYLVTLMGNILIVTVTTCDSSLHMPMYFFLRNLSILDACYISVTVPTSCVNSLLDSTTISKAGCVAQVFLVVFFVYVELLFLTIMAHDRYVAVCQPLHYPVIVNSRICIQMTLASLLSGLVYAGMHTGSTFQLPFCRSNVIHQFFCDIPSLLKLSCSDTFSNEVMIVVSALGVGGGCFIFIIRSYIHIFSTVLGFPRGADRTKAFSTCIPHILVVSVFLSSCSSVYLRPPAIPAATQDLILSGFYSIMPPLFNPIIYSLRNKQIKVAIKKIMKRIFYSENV
# Procedure, shortened: as §1
# OR14I1 (Homo sapiens) = target: T6, OR14I1 (Homo sapiens) (UniProt A6ND48)
# T6 sequence (whole entry): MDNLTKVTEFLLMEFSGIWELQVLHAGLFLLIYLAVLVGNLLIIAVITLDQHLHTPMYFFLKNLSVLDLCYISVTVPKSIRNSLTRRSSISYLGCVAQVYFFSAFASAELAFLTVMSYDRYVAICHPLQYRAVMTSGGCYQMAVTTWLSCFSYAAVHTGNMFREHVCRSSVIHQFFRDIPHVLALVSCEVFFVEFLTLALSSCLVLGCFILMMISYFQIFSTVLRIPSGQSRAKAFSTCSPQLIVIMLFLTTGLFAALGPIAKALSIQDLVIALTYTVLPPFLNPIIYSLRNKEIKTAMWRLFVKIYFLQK
# Procedure, shortened: as §1
# OR14J1 (Homo sapiens) = target: T7, OR14J1 (Homo sapiens) (UniProt Q9UGF5)
# T7 sequence (whole entry): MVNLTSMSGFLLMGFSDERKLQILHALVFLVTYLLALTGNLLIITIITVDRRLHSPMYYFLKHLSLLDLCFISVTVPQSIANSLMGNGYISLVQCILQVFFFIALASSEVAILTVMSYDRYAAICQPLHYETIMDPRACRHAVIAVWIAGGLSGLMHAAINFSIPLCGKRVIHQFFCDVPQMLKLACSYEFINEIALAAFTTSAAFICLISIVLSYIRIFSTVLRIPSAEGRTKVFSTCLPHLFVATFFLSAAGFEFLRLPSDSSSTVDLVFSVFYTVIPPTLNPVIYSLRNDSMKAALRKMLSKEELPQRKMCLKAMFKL
# Procedure, shortened: as §1
# OR14K1 (Homo sapiens) = target: T8, OR14K1 (Homo sapiens) (UniProt Q8NGZ2)
# T8 sequence (whole entry): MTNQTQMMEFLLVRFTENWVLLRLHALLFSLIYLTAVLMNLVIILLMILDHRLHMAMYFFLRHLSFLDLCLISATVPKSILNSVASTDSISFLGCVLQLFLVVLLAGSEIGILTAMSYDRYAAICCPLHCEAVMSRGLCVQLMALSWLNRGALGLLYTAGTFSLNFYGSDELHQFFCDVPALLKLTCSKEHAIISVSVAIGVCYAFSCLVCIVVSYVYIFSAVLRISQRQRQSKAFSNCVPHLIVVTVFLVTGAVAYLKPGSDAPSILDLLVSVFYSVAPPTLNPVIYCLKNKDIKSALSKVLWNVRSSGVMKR
# Procedure, shortened: as §1
# OR1A1 (Homo sapiens) = target: T9, OR1A1 (Homo sapiens) (UniProt Q9P1Q5)
# T9 sequence (whole entry): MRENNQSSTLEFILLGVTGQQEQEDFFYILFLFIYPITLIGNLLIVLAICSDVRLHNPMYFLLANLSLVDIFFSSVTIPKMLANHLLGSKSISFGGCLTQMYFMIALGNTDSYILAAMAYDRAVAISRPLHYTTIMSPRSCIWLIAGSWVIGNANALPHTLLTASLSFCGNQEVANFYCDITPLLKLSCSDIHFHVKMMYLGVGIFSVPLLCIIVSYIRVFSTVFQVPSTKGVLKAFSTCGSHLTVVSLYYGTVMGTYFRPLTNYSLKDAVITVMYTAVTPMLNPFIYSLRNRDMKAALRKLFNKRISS
# Procedure, shortened: as §1
# 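Further: active if original authors judged signal statistically different from baseline.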
smiles,measurement,setting,value
CC(CO)CS (centres undefined),odorant receptor agonist call,OR13H1 (Homo sapiens),inactive
same,odorant receptor agonist call,OR13J1 (Homo sapiens),inactive
same,odorant receptor agonist call,OR14A16 (Homo sapiens),inactive
same,odorant receptor agonist call,OR14A2 (Homo sapiens),inactive
same,odorant receptor agonist call,OR14C36 (Homo sapiens),inactive
same,odorant receptor agonist call,OR14I1 (Homo sapiens),inactive
same,odorant receptor agonist call,OR14J1 (Homo sapiens),active
same,odorant receptor agonist call,OR14K1 (Homo sapiens),inactive
same,odorant receptor agonist call,OR1A1 (Homo sapiens),inactive
